# ChEMBL document CHEMBL1926577, “Novel 1,3,4-heterodiazole analogues: synthesis and in-vitro antitumor activity” (2012)
# Columns and labels:
# Assay type in all cases: functional
# SF-295 = assay: Growth inhibition of human SF295 cells at 10 uM after 48 hrs by coulter counter method; details: SF-295, 48 h, read-out: GI
# Method in brief: (§1)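 NCI 60-cell-line panel, single dose. Compound dissolved first in DMSO, then diluted in phosphate-buffered saline so that every final dilution held under 1% DMSO. Duplicate wells received cells at 6 × 10⁴ cells/ml. Controls held PBS/DMSO at the same dilution. Plates were incubated 48 h at 37 °C under 5% CO₂. Cells were then diluted 10-fold in saline and counted on a Coulter counter, with counts corrected for the dilution. Results are given as percent growth inhibition.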
# SR = assay: Growth inhibition of human SR cells at 10 uM after 48 hrs by coulter counter method; details: read-out: GI; method in brief: as §1
# 786-0 = assay: Growth inhibition of human 786-0 cells at 10 uM after 48 hrs by coulter counter method; details: 786-0, 48 h, read-out: GI; method in brief: as §1
# KM12 = assay: Growth inhibition of human KM12 cells at 10 uM after 48 hrs by coulter counter method; details: KM12, 48 h, read-out: GI; method in brief: as §1
# SF-268 = assay: Growth inhibition of human SF268 cells at 10 uM after 48 hrs by coulter counter method; details: SF-268, 48 h, read-out: GI; method in brief: as §1
# CCRF-CEM = assay: Growth inhibition of human CCRF-CEM cells at 10 uM after 48 hrs by coulter counter method; details: read-out: GI; method in brief: as §1
# NCI-H23 = assay: Growth inhibition of human NCI-H23 cells at 10 uM after 48 hrs by coulter counter method; details: NCI-H23, 48 h, read-out: GI; method in brief: as §1
# OVCAR-8 = assay: Growth inhibition of human OVCAR8 cells at 10 uM after 48 hrs by coulter counter method; details: OVCAR-8, 48 h, read-out: GI; method in brief: as §1
# NCI/ADR-RES = assay: Growth inhibition of human NCI/ADR-RES cells at 10 uM after 48 hrs by coulter counter method; details: read-out: GI; method in brief: as §1
# SK-MEL-2 = assay: Growth inhibition of human SK-MEL-2 cells at 10 uM after 48 hrs by coulter counter method; details: SK-MEL-2, 48 h, read-out: GI; method in brief: as §1
# BT-549 = assay: Growth inhibition of human BT549 cells at 10 uM after 48 hrs by coulter counter method; details: BT-549, 48 h, read-out: GI; method in brief: as §1
# UACC-257 = assay: Growth inhibition of human UACC257 cells at 10 uM after 48 hrs by coulter counter method; details: UACC-257, 48 h, read-out: GI; method in brief: as §1
# NCI-H522 = assay: Growth inhibition of human NCI-H522 cells at 10 uM after 48 hrs by coulter counter method; details: NCI-H522, 48 h, read-out: GI; method in brief: as §1
# MOLT-4 = assay: Growth inhibition of human MOLT4 cells at 10 uM after 48 hrs by coulter counter method; details: MOLT-4, 48 h, read-out: GI; method in brief: as §1
# IGROV-1 = assay: Growth inhibition of human IGROV1 cells at 10 uM after 48 hrs by coulter counter method; details: IGROV-1, 48 h, read-out: GI; method in brief: as §1
# Malme-3M = assay: Growth inhibition of human MALME-3M cells at 10 uM after 48 hrs by coulter counter method; details: read-out: GI; method in brief: as §1
# UACC-62 = assay: Growth inhibition of human UACC62 cells at 10 uM after 48 hrs by coulter counter method; details: UACC-62, 48 h, read-out: GI; method in brief: as §1
# HT-29 = assay: Growth inhibition of human HT-29 cells at 10 uM after 48 hrs by coulter counter method; details: HT-29, 48 h, read-out: GI; method in brief: as §1
# A498 = assay: Growth inhibition of human A498 cells at 10 uM after 48 hrs by coulter counter method; details: A498, 48 h, read-out: GI; method in brief: as §1
# MDA-MB-468 = assay: Growth inhibition of human MDA-MB-468 cells at 10 uM after 48 hrs by coulter counter method; details: MDA-MB-468, 48 h, read-out: GI; method in brief: as §1
# SNB-75 = assay: Growth inhibition of human SNB75 cells at 10 uM after 48 hrs by coulter counter method; details: SNB-75, 48 h, read-out: GI; method in brief: as §1
# T47D = assay: Growth inhibition of human T47D cells at 10 uM after 48 hrs by coulter counter method; details: read-out: GI; method in brief: as §1
# HCT-116 = assay: Growth inhibition of human HCT116 cells at 10 uM after 48 hrs by coulter counter method; details: HCT-116, 48 h, read-out: GI; method in brief: as §1
# CAKI-1 = assay: Growth inhibition of human Caki1 cells at 10 uM after 48 hrs by coulter counter method; details: CAKI-1, 48 h, read-out: GI; method in brief: as §1
# TK-10 = assay: Growth inhibition of human TK10 cells at 10 uM after 48 hrs by coulter counter method; details: TK-10, 48 h, read-out: GI; method in brief: as §1
# NCI-H322M = assay: Growth inhibition of human NCI-H322M cells at 10 uM after 48 hrs by coulter counter method; details: read-out: GI; method in brief: as §1
# UO-31 = assay: Growth inhibition of human UO31 cells at 10 uM after 48 hrs by coulter counter method; details: UO-31, 48 h, read-out: GI; method in brief: as §1
# NCI-H226 = assay: Growth inhibition of human NCI-H226 cells at 10 uM after 48 hrs by coulter counter method; details: NCI-H226, 48 h, read-out: GI; method in brief: as §1
# MCF7 = assay: Growth inhibition of human MCF7 cells at 10 uM after 48 hrs by coulter counter method; details: MCF7, 48 h, read-out: GI; method in brief: as §1
# HL-60(TB) = assay: Growth inhibition of human HL-60(TB) cells at 10 uM after 48 hrs by coulter counter method; details: HL-60, 48 h, read-out: GI
# Method in brief: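 Single-dose screen on the NCI 60-line panel (leukemia subpanel). Compound is dissolved in DMSO and diluted in PBS, with final DMSO below 1%. Duplicate wells hold 6 × 10⁴ cells/ml at 37 °C, 5% CO₂, for 48 h. Cells are counted by Coulter counter after 10-fold saline dilution. Read-out is percent growth versus PBS/DMSO controls, expressed as % growth inhibition.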
# SN12C = assay: Growth inhibition of human SN12C cells at 10 uM after 48 hrs by coulter counter method; details: read-out: GI; method in brief: as §1
# SK-MEL-28 = assay: Growth inhibition of human SK-MEL-28 cells at 10 uM after 48 hrs by coulter counter method; details: SK-MEL-28, 48 h, read-out: GI; method in brief: as §1
# HCT-15 = assay: Growth inhibition of human HCT15 cells at 10 uM after 48 hrs by coulter counter method; details: HCT-15, 48 h, read-out: GI; method in brief: as §1
# M14 = assay: Growth inhibition of human M14 cells at 10 uM after 48 hrs by coulter counter method; details: M14, 48 h, read-out: GI; method in brief: as §1
# U-251 = assay: Growth inhibition of human U251 cells at 10 uM after 48 hrs by coulter counter method; details: U-251, 48 h, read-out: GI; method in brief: as §1
# SNB-19 = assay: Growth inhibition of human SNB19 cells at 10 uM after 48 hrs by coulter counter method; details: SNB-19, 48 h, read-out: GI; method in brief: as §1
# A549 = assay: Growth inhibition of human A549 cells at 10 uM after 48 hrs by coulter counter method; details: A549, 48 h, read-out: GI; method in brief: as §1
# LOX IMVI = assay: Growth inhibition of human LOXIMVI cells at 10 uM after 48 hrs by coulter counter method; details: read-out: GI; method in brief: as §1
# EKVX = assay: Growth inhibition of human EKVX cells at 10 uM after 48 hrs by coulter counter method; details: read-out: GI; method in brief: as §1
# PC-3 = assay: Growth inhibition of human PC3 cells at 10 uM after 48 hrs by coulter counter method; details: PC-3, 48 h, read-out: GI; method in brief: as §1
# K562 = assay: Growth inhibition of human K562 cells at 10 uM after 48 hrs by coulter counter method; details: K562, 48 h, read-out: GI; method in brief: as §1
# MDA-MB-435 = assay: Growth inhibition of human MDA-MB-435 cells at 10 uM after 48 hrs by coulter counter method; details: MDA-MB-435, 48 h, read-out: GI; method in brief: as §1
# SK-MEL-5 = assay: Growth inhibition of human SK-MEL-5 cells at 10 uM after 48 hrs by coulter counter method; details: SK-MEL-5, 48 h, read-out: GI; method in brief: as §1
# ACHN = assay: Growth inhibition of human ACHN cells at 10 uM after 48 hrs by coulter counter method; details: read-out: GI; method in brief: as §1
smiles,measurement,setting,value
NC1=CC(N)=NC2SC(c3ccc(Cl)cc3)=NN12 (centres undefined),inhibition of growth at 10 µM,SF-295,< 10%
same,inhibition of growth at 10 µM,SR,19.9%
same,inhibition of growth at 10 µM,786-0,< 10%
same,inhibition of growth at 10 µM,KM12,< 10%
same,inhibition of growth at 10 µM,SF-268,< 10%
same,inhibition of growth at 10 µM,CCRF-CEM,< 10%
same,inhibition of growth at 10 µM,NCI-H23,< 10%
same,inhibition of growth at 10 µM,OVCAR-8,< 10%
same,inhibition of growth at 10 µM,NCI/ADR-RES,< 10%
same,inhibition of growth at 10 µM,SK-MEL-2,27.5%
same,inhibition of growth at 10 µM,BT-549,< 10%
same,inhibition of growth at 10 µM,UACC-257,< 10%
same,inhibition of growth at 10 µM,NCI-H522,19.9%
same,inhibition of growth at 10 µM,MOLT-4,20.6%
same,inhibition of growth at 10 µM,IGROV-1,22.3%
same,inhibition of growth at 10 µM,Malme-3M,< 10%
same,inhibition of growth at 10 µM,UACC-62,< 10%
same,inhibition of growth at 10 µM,HT-29,11.8%
same,inhibition of growth at 10 µM,A498,< 10%
same,inhibition of growth at 10 µM,MDA-MB-468,< 10%
same,inhibition of growth at 10 µM,SNB-75,< 10%
same,inhibition of growth at 10 µM,T47D,< 10%
same,inhibition of growth at 10 µM,HCT-116,< 10%
same,inhibition of growth at 10 µM,CAKI-1,< 10%
same,inhibition of growth at 10 µM,TK-10,< 10%
same,inhibition of growth at 10 µM,NCI-H322M,< 10%
same,inhibition of growth at 10 µM,UO-31,21.9%
same,inhibition of growth at 10 µM,NCI-H226,13.1%
same,inhibition of growth at 10 µM,MCF7,< 10%
same,inhibition of growth at 10 µM,HL-60(TB),34.1%
same,inhibition of growth at 10 µM,SN12C,< 10%
same,inhibition of growth at 10 µM,SK-MEL-28,17.4%
same,inhibition of growth at 10 µM,HCT-15,< 10%
same,inhibition of growth at 10 µM,M14,< 10%
same,inhibition of growth at 10 µM,U-251,< 10%
same,inhibition of growth at 10 µM,SNB-19,< 10%
same,inhibition of growth at 10 µM,A549,< 10%
same,inhibition of growth at 10 µM,LOX IMVI,< 10%
same,inhibition of growth at 10 µM,EKVX,< 10%
same,inhibition of growth at 10 µM,PC-3,14.3%
same,inhibition of growth at 10 µM,K562,26.9%
same,inhibition of growth at 10 µM,MDA-MB-435,< 10%
same,inhibition of growth at 10 µM,SK-MEL-5,< 10%
same,inhibition of growth at 10 µM,ACHN,< 10%
